The list is not random: actives were taken first. Their share in the collection is about 3.4%.
MIN6 prolif: inducers of MIN6 beta-cell proliferation, primary screen, ATP luminescence, uHTS; 0.29% of 330,000 active; MIN6 cells proliferation, ATPlite luminescence, 48 h; cells starved in 0.2% serum; 100% = growth in 10% serum; AID 2380, 2010; proliferation, % at 10 µM;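 active means compounds whose signal lies at least 3.5 SD above the mean of all wells on their plate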;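 further: 0% = DMSO-treated cells in low-serum medium and 100% = 10% serum control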
MC4R antag cAMP: MC4R antagonists of cAMP signaling, primary screen, cell-based, TR-FRET, antagonist arm of biased-ligand search; inhibition, % at 6.5 µM; AID 540295, 2011; MC4R-expressing cells, MTII-stimulated cAMP, LANCE TR-FRET; 0.48% of 360,000 active;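 active means inhibition above its plate's cutoff, the mean of tested wells on that plate plus 3 SD, cut at about 29% in these data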;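 further: 0% = Melanotan II alone and 100% = Melanotan II plus saturating MCL0020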
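Test system: U2OS cells stably expressing human melanocortin 4 receptor (MC4R); also added: Melanotan II challenge; compound: 6.5 µM single dose; timing: 30-min compound preincubation, 1-h Melanotan II challenge, 1-h detection, room temperature; signal: Eu-cAMP/anti-cAMP TR-FRET, emission 671 nm; repeats: one well per compound, no replicates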
MC4R ag barr: MC4R agonists recruiting beta-arrestin, primary screen, cell-based, luminescence, agonist arm of biased-ligand search; AID 540308, 2011; Melanocortin receptor 4 (Homo sapiens), P32245; 0.98% of 360,000 active; activation, % at 8.9 µM; U2OS MC4R beta-arrestin complementation; percent of melanotan II response, DMSO zero;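 active means activation above a per-plate cutoff, the mean activation of sample wells on that plate plus 3 SD, cut at about 8% in these data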
ANO1 activ: TMEM16A chloride channel activators or potentiators, primary screen, cell-based, HTS | HEK293 TMEM16A/YFP-H148Q/I152L, iodide quench fluorescence; hits give low values | B-score at 10 µM | 0.3% of 340,000 active | AID 623877, 2012;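 active means fluorescence-ratio B-score plate-corrected deviation score at least 3 library SD below zero, with starting fluorescence score within 5 deviations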;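 further: channel opened by trigger with iodide after compound preincubation; score built on the fluorescence ratio of max minus min over baseline; more negative score means more quench and so TMEM16A activation or potentiation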
Target sequence (Q8BHY3 whole entry, looked up): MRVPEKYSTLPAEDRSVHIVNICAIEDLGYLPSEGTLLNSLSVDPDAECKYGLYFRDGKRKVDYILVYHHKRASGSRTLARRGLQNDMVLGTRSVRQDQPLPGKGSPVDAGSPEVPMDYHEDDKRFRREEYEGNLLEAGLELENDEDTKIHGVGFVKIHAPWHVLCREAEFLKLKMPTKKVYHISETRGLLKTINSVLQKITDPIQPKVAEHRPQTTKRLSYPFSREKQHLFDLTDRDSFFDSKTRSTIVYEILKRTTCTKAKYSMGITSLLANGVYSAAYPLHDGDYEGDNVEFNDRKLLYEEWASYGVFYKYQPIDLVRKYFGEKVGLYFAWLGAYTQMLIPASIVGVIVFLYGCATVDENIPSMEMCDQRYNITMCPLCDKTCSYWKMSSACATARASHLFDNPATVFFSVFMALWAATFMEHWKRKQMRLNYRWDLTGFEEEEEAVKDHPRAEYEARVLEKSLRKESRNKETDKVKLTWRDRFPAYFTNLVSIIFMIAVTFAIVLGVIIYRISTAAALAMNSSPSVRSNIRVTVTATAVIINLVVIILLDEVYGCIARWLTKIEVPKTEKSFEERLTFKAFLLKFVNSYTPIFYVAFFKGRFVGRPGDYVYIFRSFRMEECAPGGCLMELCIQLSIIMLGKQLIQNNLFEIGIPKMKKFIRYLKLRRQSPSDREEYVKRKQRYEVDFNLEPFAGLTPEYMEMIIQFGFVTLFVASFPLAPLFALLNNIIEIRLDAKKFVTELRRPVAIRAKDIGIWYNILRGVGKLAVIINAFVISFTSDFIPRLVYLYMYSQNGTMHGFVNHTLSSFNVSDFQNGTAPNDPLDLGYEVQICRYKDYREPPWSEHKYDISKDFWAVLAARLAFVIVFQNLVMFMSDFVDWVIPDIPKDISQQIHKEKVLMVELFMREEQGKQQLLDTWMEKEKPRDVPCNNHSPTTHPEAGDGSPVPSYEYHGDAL
TMEM16A inh: TMEM16A chloride channel inhibitors, primary screen, cell-based, HTS. HEK293 TMEM16A/YFP iodide influx fluorescence, ionomycin. 1.2% of 310,000 active. normalized B-score (activity score, 25-100; higher = stronger inhibition) at 10 µM;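 active means ratio plate-corrected score three or more library SD toward inhibition, starting fluorescence score within five deviations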;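 further: score derived from kinetic fluorescence span divided by baseline fluorescence per well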
HTR2A ag: mouse Htr2a agonists via beta-arrestin recruitment, primary screen, cell-based, luminescence; CHO-K1 mHTR2A beta-arrestin complementation; percent of 30 µM serotonin response; activation, % at 7.6 µM; 0.66% of 360,000 active; AID 624169, 2012;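 active means activation above a run cutoff, the mean activation of all tested compounds plus 3 SD, cut at about 14% in these data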;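 further: 0% = plate median of compound wells and 100% = 30 µM serotonin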
U2OS cAMP counter: nonselective cAMP signaling inhibitors, parental cells, counter-screen for MC4R biased antagonist project, cell-based, TR-FRET, U2OS, forskolin, triplicate; shares compounds with MC4R antag cAMP; LANCE TR-FRET; inhibition, % at 6.5 µM; 26% of 1,600 active; AID 602193, 2012;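 active means mean inhibition over triplicates above the low-control well mean plus 3 SD, set per campaign, cut at about 13% in these data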;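 further: signal is single emission at 671 nm which falls as cellular cAMP rises; 0% = forskolin-stimulated wells and 100% = buffer without forskolin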
MC4R antag conf: MC4R cAMP antagonists, retest, confirmation, cell-based, TR-FRET. inhibition, % at 6.5 µM. 27% of 1,600 active. AID 602195, 2012. shares compounds with MC4R antag cAMP. MC4R-expressing cells, MTII-stimulated cAMP; in the data active means inhibition above about 29%;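 further: 0% = agonist stimulated wells alone and 100% = agonist stimulated wells plus saturating reference antagonist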
MC4R barr conf: MC4R beta-arrestin agonists, retest, confirmation, cell-based, luminescence, U2OS; shares compounds with MC4R ag barr; U2OS MC4R beta-arrestin recruitment; scaled DMSO 0%, Melanotan II 100%; activation, % at 8.9 µM; 31% of 2,400 active; AID 602192, 2012;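 active means mean activation across replicates above the hit cutoff set in the earlier primary screen, cut at about 8% in these data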
MOR DOR agonist: agonists of MOR-DOR heterodimerization, counter-screen for MC4R biased agonist project, cell-based, luminescence; shares compounds with MC4R ag barr; U2OS PathHunter beta-arrestin, beta-gal luminescence; percent of deltorphin B response, DMSO zero; activation, % at 9.2 µM; 5.8% of 2,400 active; AID 602194, 2012;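 active means mean activation across replicates exceeds the hit threshold derived in the earlier primary screen, cut at about 18% in these data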;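 further: 100% = deltorphin B at 0.9 µM final and 0% = DMSO alone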
* marks the source's active call; other numbers are inactive results; i = inactive; . = no result shown.

SMILES	MIN6 prolif	MC4R antag cAMP	MC4R ag barr	ANO1 activ	TMEM16A inh	HTR2A ag	U2OS cAMP counter	MC4R antag conf	others
O=C(/C=C/c1ccc2c(c1)OCO2)c1c(O)n(CCc2ccccc2)c(=O)[nH]c1=O	-4	4	2	i	i	5	.	.
Clc1ccc(C[n+]2c(-c3ccccc3)cc(-c3ccccc3)cc2-c2ccccc2)cc1	-8	-4	16*	i	25*	-6	.	.	MC4R barr conf=20*;MOR DOR agonist=7
CCOc1cc(CNCCc2c[nH]c3ccccc23)cc(Cl)c1OCC	-3	5	15*	i	i	10	.	.	MC4R barr conf=17*;MOR DOR agonist=8
NC(N)=N/N=C/c1cn(-c2ccccc2)nc1-c1cccs1	-6	-4	12*	i	100*	-8	.	.	MC4R barr conf=19*;MOR DOR agonist=24*
N[C@@H](Cc1c[nH]c2ccccc12)c1nnc(SCc2ccc(Cl)cc2)o1	-2	-3	10*	i	i	8	.	.	MC4R barr conf=4;MOR DOR agonist=6
c1ccc2c(N3CCNCC3)nsc2c1	-5	0	-1	i	i	-8	.	.
COC(=O)C1=C(c2ccc(F)cc2OCc2ccccc2)C[C@@H]2CC[C@H]1N2C(=O)NCc1cccc(C(F)(F)F)c1	-7	6	-1	i	.	-15	.	.
CC1=NNC(=O)C1Br (stereo unspecified)	.	8	-3	i	.	-2	.	.
CC(Cc1ccccc1)N1C(=O)c2ccccc2C1=O (stereo unspecified)	0	4	-1	i	i	4	.	.
NC(=S)c1cn(C2OC(CO)C(O)C2O)c2ncnc(N)c12 (stereo unspecified)	.	31*	-2	i	i	4	0	28
CC(C)COC(=O)c1ccccc1C(=O)OCC(C)C	-1	1	0	i	i	3	.	.
COc1ccc(-c2nn(CCC#N)cc2C(=O)Nc2ccccc2Br)cc1[N+](=O)[O-]	0	2	-1	i	i	4	.	.
C/C(=N\Nc1cccc2ccccc12)c1c(O)n(Cc2ccccc2)c(=O)[nH]c1=O	-6	29*	0	i	i	-3	-2	-7
Clc1ccc(N2CCN(Cc3ccccc3Cl)CC2)cc1	-2	14	1	i	i	10	.	.
N#CC(=C(O)c1ccc(S(=O)(=O)N(CCCl)CCCl)cc1)c1nc2ccccc2[nH]1	.	-3	0	i	.	4	.	.
CCOP(=O)(CCP(=O)(OCC)OCC)OCC.C[CH2][Sn]([Cl])([Cl])[CH2]C	.	70*	-2	i	.	-7	11	29*
O=C(c1ccc(F)cc1)N1CCC2(CC1)OCCO2	-1	2	-3	i	i	-1	.	.
O=C1NC(=O)N(c2ccccc2)C(=O)/C1=C/c1ccc(Sc2ccccc2)o1	.	29*	-2	i	i	-4	18*	6
COc1ccccc1N1C(=O)NC(=O)/C(=C\c2cnn(-c3ccccc3)c2)C1=O	0	30*	2	i	i	4	11	9
CCOC(=O)[C@]12Cc3cc(C)ccc3[C@H]1N(C(C)C)C(=O)c1ccccc12	.	.	.	.	.	2	.	.
Nc1ncnc2c1ccn2[C@@H]1O[C@H](CO)[C@@H](O)[C@H]1O	-6	45*	0	i	i	3	94*	78*
Cc1ccccc1CN1Cc2cnnn2-c2ccccc2C1C#N (stereo unspecified)	.	37*	-1	.	.	3	5	45*
C[CH2][Hg][S]c1ccccc1C(=O)O	-8	95*	-1	i	i	11	40*	91*
CC12CCC3C(CC=C4CC(O)CCC43C)C1C/C(=C\c1ccccc1F)C2=O (stereo unspecified)	0	7	27*	i	i	2	.	.	MC4R barr conf=25*;MOR DOR agonist=4
COc1ccccc1-n1c(O)c(/C=N/NC(=S)Nc2ccccc2)c(=O)[nH]c1=S	-2	-7	-1	i	i	-1	.	.
SMILES	MIN6 prolif	MC4R antag cAMP	MC4R ag barr	ANO1 activ	TMEM16A inh	HTR2A ag	U2OS cAMP counter	MC4R antag conf	others
CCOC(=O)[C@]12Cc3cc(C)ccc3[C@H]1N(Cc1ccccc1)C(=O)c1cc(F)c(F)cc12	.	.	.	.	.	-2	.	.
O=C(NN=Cc1ccc(N(CCCl)CCCl)cc1)C(=O)c1c[nH]c2ccccc12	.	31*	1	i	.	-1	2	27
C=C1C(C)C2C(Cc3ccccc3)NC(=O)C23OC(=O)/C=C/C(O)CCCC(C)C/C=C/C3C1O (stereo unspecified)	.	36*	0	i	.	8	1	-2
CC12CC[C@H]3[C@@H](CCC4(O)C[C@H](O)CCC34/C=N/NC(=O)c3ccccc3O)C1(O)CCC2C1=CC(=O)OC1 (stereo partly specified)	-1	29*	6	i	i	-3	-5	-4
COC(=O)C1=C(c2ccc(F)cc2F)C[C@@H]2CC[C@H]1N2C(=O)N1CCC(O)CC1	-5	-4	1	i	.	7	.	.
c1cc2c(cc1-c1ccc3c(c1)OCO3)CNCc1cnnn1-2	.	.	.	.	.	-5	.	.
C[C@H]1CN([C@@H](C)CO)C(=O)CCCn2nncc2CO[C@@H]1CN(C)C(=O)Oc1ccccc1	.	5	2	.	.	4	.	.

Screening results (PubChem BioAssay)
